Screening data (PubChem BioAssay)
Cardio protect: cardioprotection against H2O2-induced cell death, primary screen, uHTS, H9c2 cells, ATPLite luminescence. 0.63% of 360,000 active. H9c2 cardiomyocytes, H2O2 injury protection, 2 h. AID 588492, 2011. protection from H2O2 cell death, % at 20 µM;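 active = compounds giving at least 50% protection of heart cells from peroxide-induced death in the single-dose screen, raw or plate-pattern-corrected value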;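 also: 0% = DMSO wells with peroxide and 100% = DMSO wells without peroxide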
Exocytosis inh: LAMP-1 surface exposure blockers, TALL-104 cells – cell-based, flow cytometry, MLPCN library, primary screen. TALL-104 LAMP-1 surface exposure; cells stimulated with thapsigargin and PMA. inhibition, % at 10 µM. 0.66% of 360,000 active. AID 651702, 2012;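 active = inhibition above about 55%, limit read from the data; inconclusive = no clear call, values can overlap the other calls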
HNF4A DNA FP: change in binding of human HNF4A to DNA, primary screen, biochemical, fluorescence polarization, FITC-DNA. Hepatocyte nuclear factor 4-alpha (Homo sapiens), P41235. 1 h. activity change, % at 10 µM. 0.3% of 360,000 active; in the data active = activity change above about 30%, passing the limit was not always enough
DSG3 Ab inh: inhibitors of pemphigus antibody binding to DSG3, primary screen, biochemical, bead-based, flow cytometry, scFv-GFP | DSG3-coupled beads, scFv-anti-DSG3-GFP binding; hits give low values | binding (percent of control), % at 10 µM | 0.48% of 310,000 active | AID 588358, 2011;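 active = binding more than 3 SD below its plate's average and above zero; inconclusive = below that plate limit but binding exactly zero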;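 also: hits lower antibody fragment binding to DSG3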
Myeloid diff MLP: induction of myeloid progenitor differentiation, primary screen, cell-based, flow cytometry, MLPCN library. ER-HoxA9 myeloid progenitors, lysozyme-GFP differentiation. calls only at 10 µM. 1% of 360,000 active. AID 624256, 2012;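 active = normalized GFP-positive differentiation at or above the plate's own cutoff, the solvent-only control mean plus 3 SD; inconclusive = no clear call, values can overlap the other calls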;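 also: cells exposed to compound for four days before flow analysis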
SENP1 inh: human SENP1 catalytic domain inhibitors, primary screen, biochemical, FRET, uHTS; recombinant SENP1 catalytic domain, CyPet-SUMO1-YPet FRET cleavage; inhibition, % at 10 µM; Sentrin-specific protease 1 (Homo sapiens), Q9P0U3; AID 624204, 2012; 0.21% of 360,000 active;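 active = inhibition at least 30% at 10 µM, raw YFP signal under a set limit, fluorescence ratio 0.5 to 1.5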;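 also: 0% = enzyme with DMSO and 100% = no enzyme wells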
Target sequence (Q9P0U3 419-644 limits assumed): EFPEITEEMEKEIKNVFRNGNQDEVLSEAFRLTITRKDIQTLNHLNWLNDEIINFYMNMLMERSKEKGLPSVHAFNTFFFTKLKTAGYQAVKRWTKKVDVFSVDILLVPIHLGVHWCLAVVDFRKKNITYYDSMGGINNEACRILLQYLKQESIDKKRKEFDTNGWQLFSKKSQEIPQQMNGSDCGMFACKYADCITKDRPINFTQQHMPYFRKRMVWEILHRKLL
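Test system: human SENP1 catalytic domain; medium: Tris pH 8 buffer plus EDTA, NaCl, BME, BSA, NP40, catalase; incubation: 50 min reaction at room temperature; technique: FRET, CFP and YFP emission; controls: no-enzyme low control and enzyme-plus-DMSO high control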
The depositor's hits bear a star; i = inactive; ? = inconclusive; . = not tested or not shown; + = active, no number. Most compounds without a hit are left out; they make up all but 3% or so of the library.

SMILES | Cardio protect | Exocytosis inh | HNF4A DNA FP | DSG3 Ab inh | Myeloid diff MLP | SENP1 inh
CCCCN(C(=O)c1c(CC)noc1C)c1c(N)n(CCCC)c(=O)[nH]c1=O | -1 | -6 | -1 | 97 | i | -4
CC(C)(C)c1ccc(OCCn2nc(C(=O)O)c3ccccc3c2=O)cc1 | 1 | 32 | 0 | 101 | ? | -1
COc1ccc(N2CCN(S(=O)(=O)CCNC(=O)COc3cccc(OC)c3)CC2)cc1 | -1 | -4 | 3 | 54* | ? | -1
Cc1nc(NC(=O)/C=C/c2ccccc2)sc1C(=O)Nc1ccccc1Cl | 1 | -7 | -3 | 78* | i | 1
Cc1ccc(Cl)cc1N(CC(=O)Nc1cccc(N(C)S(C)(=O)=O)c1)S(C)(=O)=O | 4 | -2 | -1 | 101 | i | 1
CC(C)(C)OC(=O)CNC(=O)c1nc[nH]c1C(=O)N1CCNCC1 | 2 | 4 | 11 | 102 | i | 2
CCOC(=O)c1ccc(NC(=S)N2CCN(S(C)(=O)=O)CC2)cc1 | -5 | 0 | 1 | 57* | i | 2
Cc1ccc(S(=O)(=O)NCc2ccc(N3CCN(C(=O)OC(C)(C)C)CC3)cc2)cc1 | -14 | -1 | 1 | 107 | i | 1
O=c1c2cc([N+](=O)[O-])ccc2nc(CN2CCN(c3ccccn3)CC2)n1-c1ccccc1F | -3 | -1 | -7 | 104 | i | 2
N#Cc1ccc(CN2CCN(C(=O)C3CC(=O)N(c4ccccc4F)C3)CC2)cc1 (centres undefined) | -1 | 0 | 0 | 99 | i | 1
COc1cc(NC(=O)c2cc([N+](=O)[O-])ccc2NC(=O)CN2CCN(c3ccccn3)CC2)cc(OC)c1 | 55* | 8 | 5 | . | ? | 0
COc1cccc(C2=Nn3c(nnc3-c3ccccc3O)SC2)c1 | -10 | 2 | 11 | . | i | 2
C=CCn1c(-c2ccccn2)n[nH]c1=S | -2 | -10 | 1 | . | i | 3
C#CCN(C[C@@H]1[C@@H](OC(=O)NCc2ccccc2)[C@@H](OC(=O)NCc2ccccc2)Cn2c(=O)n(CCCCCC)c(=O)n21)S(=O)(=O)c1ccc(C)cc1 | -10 | 0 | -4 | 103 | i | 3
CN(CC(=O)NCCc1ccc(S(N)(=O)=O)cc1)S(=O)(=O)c1cccc2nsnc12 | 2 | -5 | -4 | 110 | + | 1
Cc1c([N+](=O)[O-])cc(C(=O)Nc2ccc(NC(=O)c3ccco3)cc2)cc1[N+](=O)[O-] | 1 | -4 | -1 | 96* | i | -1
COc1ccc(-c2csc3nc(-c4ccc(C)cc4)oc(=O)c23)cc1OC | -4 | -2 | 48* | 116 | i | -18
Cn1ncc2c(N3CCC(Cc4ccccc4)CC3)ncnc21 | -18 | -1 | 2 | 106 | i | 1
COc1cc2ccccc2cc1C(=O)NC(=S)Nc1nnn(C)n1 | 4 | -3 | 2 | -8.3* | i | 1
O=C1S/C(=C\c2ccc(N3CCOCC3)o2)C(=O)N1Cc1c(F)cccc1Cl | -6 | 88* | 138 | 232 | i | -21
CCc1ccc(-c2cc(C(=O)Nc3ccc(S(=O)(=O)NC(C)=O)cc3)c3ccccc3n2)cc1 | -13 | 4 | 0 | 63* | i | 0
O=C(/C=C/c1cn(-c2ccccc2)nc1-c1cccnc1)c1ccco1 | 12 | 12 | 0 | 112 | i | -4
O=C(COC(=O)/C=C/c1ccc(F)cc1)NCC1CCCO1 (centres undefined) | 4 | -6 | 2 | 100 | i | 0
COc1cc(C=CC(=O)OCC=Cc2ccc3c(c2)OCO3)cc(OC)c1OC | 0 | -3 | 10 | 98 | i | -2
O=[N+]([O-])c1cc([N+](=O)[O-])c(Oc2c(F)cccc2F)cc1NN1CCCCC1 | -10 | 78* | 2 | 104 | i | 2
SMILES | Cardio protect | Exocytosis inh | HNF4A DNA FP | DSG3 Ab inh | Myeloid diff MLP | SENP1 inh
COc1ccc(Nc2nc(NCc3ccco3)nc(N/N=C/c3ccc(O)cc3)n2)cc1 | 51* | 8 | -2 | 82 | i | -6
CC(C)(C)c1ccc(OCC(=O)Nc2ccc3c4c(cccc24)C(=O)NC3=O)cc1 | 60* | -1 | -17 | 93 | + | 25
CCOc1ccc(CCNc2nc3ccc(C)cc3n3cnnc23)cc1OCC | 6 | -8 | 0 | 124 | i | -1
CC(Nc1nc(-c2ccccc2)nc2ccccc12)c1ccccc1 (centres undefined) | -8 | 2 | -1 | 98 | i | 0
CCN(CC)c1ccc(N)cc1 | -11 | 0 | 47* | 101 | i | 54*
O=C(NC(NC(=S)N1CCOCC1)C(Cl)(Cl)Cl)c1ccc(Cl)cc1 (centres undefined) | -7 | 2 | 4 | 83 | + | -3
c1ccc(C2(CN3CCNC[C@@H]3CC3CCCCC3)CC2)cc1 | -3 | -9 | 2 | 103 | i | 0
Cc1ccc2nc(N(CCN3CCOCC3)C(=O)CCS(=O)(=O)c3ccccc3)sc2c1 | -2 | 13 | 2 | 104 | i | 3
Brc1ccc(-c2ccc(/C=N/Nc3nc4ccccc4[nH]3)o2)cc1 | -22 | 5 | 2 | 96 | i | -27
Cc1cc(C)c2c3c(c(-c4ccccc4)n2n1)c(=O)n(C)c(=O)n3C | -1 | -2 | -2 | 92 | i | 7
C=CCNC(=S)/N=c1/ccccn1CCC | -11 | -6 | -1 | . | + | -1
O=C(N/N=C/c1ccc([N+](=O)[O-])o1)C(=O)Nc1ccc(C(=O)O)cc1 | 6 | 3 | -2 | 97 | i | -2
Cc1ccc(C)c(S(=O)(=O)Nc2cc(SCC(=O)O)c(O)c3ccccc23)c1 | -18 | 78* | -3 | . | . | 3
COc1cc(OC)cc(C(=O)NNC(=O)CCC(=O)c2cccs2)c1 | 0 | 11 | 4 | 106 | i | -12
CCOc1cc(NS(=O)(=O)c2ccc(OC)cc2)c(OCC)cc1NC(=O)c1ccco1 | 6 | 0 | -1 | 104 | + | -17
